HSF-1 act – increases HSF-1 driven luciferase reporter signal. NIH3T3-HGL HSF-1 luciferase reporter, MG132, 8 h; 100% = twice DMSO control signal. activation, % at 9 µM. actives 1.7% (n = 300,000). AID 504408;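 active = mean replicate activation of at least 50% with a set share of replicates each reaching 50%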
Lipid droplet – modulators of hepatic lipid droplet formation | inhibition, % at 6.5 µM | AML12 mouse hepatocytes, oleate lipid droplets, BODIPY imaging | AID 1656 | actives 0.4% (n = 240,000);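 active = lipid droplet intensity inhibited by at least 50%, with more than 500 cells counted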
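Material – AML12 mouse liver cells · Also added – oleate loading, 100 µM · Compound dosing – 6.5 µM single-point dosing · Times – overnight treatment with compound plus oleate · Measured by – fluorescence imaging, 20x objective, two fields per well · Read-out – percent inhibition of filter-corrected integrated lipid droplet intensity per well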
HSF1 inhib – HSF1 inhibition. NIH3T3-HGL HSE-luciferase, MG132-induced, luminescence 8 h; active compounds read low. activity change, negative = inhibition, % at 7.5 µM (by protocol). actives 0.77% (n = 300,000). AID 2098;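 active = more than half of replicate wells show activity change below -50%, luminescence cut by over half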;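 note: luciferase reports HSF-1 transcriptional activity via heat shock element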
CHT PAM – allosterically activates the human high affinity choline transporter; Q9GZV3; CHT-expressing cells, membrane potential dye, choline EC20; active compounds read high; LV-AA mutant CHT in HEK293 cells; B-score at 10 µM; actives 0.49% (n = 310,000); AID 488977;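 active = initial fluorescence not abnormally high and integrated response B-score, plate-corrected, over 3 SD above library mean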
Target sequence (Q9GZV3 whole entry, looked up): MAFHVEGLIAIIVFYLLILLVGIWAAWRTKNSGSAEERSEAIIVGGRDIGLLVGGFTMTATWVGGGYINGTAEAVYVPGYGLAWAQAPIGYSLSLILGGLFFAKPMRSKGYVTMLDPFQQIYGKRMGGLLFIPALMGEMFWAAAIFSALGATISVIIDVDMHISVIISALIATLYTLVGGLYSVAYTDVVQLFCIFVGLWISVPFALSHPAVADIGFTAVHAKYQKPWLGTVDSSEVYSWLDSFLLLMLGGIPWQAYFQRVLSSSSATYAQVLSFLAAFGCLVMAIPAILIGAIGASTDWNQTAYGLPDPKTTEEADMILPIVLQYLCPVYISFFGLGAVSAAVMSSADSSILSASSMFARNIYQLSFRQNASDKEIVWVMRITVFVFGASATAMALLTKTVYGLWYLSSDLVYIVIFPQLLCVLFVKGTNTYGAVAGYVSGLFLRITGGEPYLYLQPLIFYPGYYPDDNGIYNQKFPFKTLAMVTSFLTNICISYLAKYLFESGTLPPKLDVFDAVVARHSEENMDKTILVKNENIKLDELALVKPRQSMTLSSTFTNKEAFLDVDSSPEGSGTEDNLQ
CHT inh – human CHT choline transport inhibition. CHT-expressing cells, membrane potential dye, choline response; active compounds read low. B-score at 10 µM. actives 0.86% (n = 310,000). AID 488975;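 active = B-score over 3 SD under the library average, and starting fluorescence ratio not unusually high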;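 note: choline stimulus applied at its EC90 after an EC20 pre-addition; B-score computed on integrated fluorescence ratio after choline addition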
PHOSPHO1 block – blocks human PHOSPHO1 phosphatase activity; Q8TCT1; recombinant PHOSPHO1, absorbance phosphatase assay; inhibition, % at 13.3 µM; actives 1.1% (n = 290,000); AID 1565; in the data active = inhibition above about 60%
Hits are given with their value; – = inactive; · = not tested or not shown. Shown are actives, neighbours in structure and some others; about 4.9% of the full set was active somewhere.

SMILES	HSF-1 act	Lipid droplet	HSF1 inhib	CHT PAM	CHT inh	PHOSPHO1 block
COc1cc(N=Cc2c(CO)cnc(C)c2O)cc(OC)c1OC	–	–	–	–	–	–
CCC(=O)NC1=C(Cl)C(=O)C(NC(=O)CC)=C(Cl)C1=O	·	–	·	·	·	–
Cc1cc(NC(=O)c2ccco2)no1	–	–	–	–	–	–
CCN(CC)c1ccc(-c2nc3cnccn3c2NC2CCCC2)cc1	–	·	–	–	–	62
CCc1cc2c(Sc3nc4ccccc4s3)ncnc2s1	98.8	·	–	–	–	–
Cc1c(C#N)c(O)n(CCO)c(=O)c1N=Nc1ccc2c(c1)COC2=O	67	–	–	–	–	–
Cc1cc(NC(=O)C2C3C(=O)N(CC4CCCO4)C(C(=O)NC(C)(C)C)C34C=CC2(C)O4)no1 (configuration not stated)	–	–	–	–	–	–
COc1cccc(C(=O)NC2CCN(CC(=O)NCc3ccccc3F)CC2)c1	–	–	–	–	–	–
Cc1cnc(NCCc2ccccc2)s1	–	–	–	–	–	·
O=C(CCC1CCCCC1)NCCS(=O)(=O)N1CCN(c2ccc(F)cc2)CC1	–	·	–	–	–	·
CCOc1ccc2[nH]c(=O)c(CN(Cc3ccc(F)cc3)C(=O)c3ccco3)cc2c1	74.6	·	–	–	–	–
O=C(Cc1ccccc1)N/N=C/c1cc(Br)cc(Br)c1O	–	–	–	–	–	–
Cc1ccn2c(Nc3ccccc3)c(-c3ccccn3)nc2c1	–	–	–	–	–	–
Cc1cc(C)cc(C(=O)OCC(=O)NC2CCCC2)c1	–	–	–	–	–	–
O=C(Nc1cccc2ccccc12)C1CCN(C(=O)NCc2ccccc2)CC1	–	·	–	–	–	–
CCOc1ccc(NC(=O)CCCNC(=O)Cn2cnc3sc(C)c(C)c3c2=O)cc1	–	–	-64	–	–	–
O=C(C1CCC(CNS(=O)(=O)c2cccc3cccnc23)CC1)N1CCCC1 (configuration not stated)	–	–	-86.1	–	–	–
Oc1ccc2ccccc2c1C=Nc1ccccc1-c1nc2ccccc2[nH]1	59.2	–	–	–	–	–
CC(c1ccc(F)cc1)n1c(Cn2ncc3ccccc3c2=O)n[nH]c1=S (configuration not stated)	66.4	–	–	–	–	–
Cc1cccc(-n2c(O)c(C=Nc3c(C)n(C)n(-c4ccccc4)c3=O)c3ccccc3c2=O)n1	–	·	–	–	–	–
Cc1ccc(/C=C/C(=O)O)cc1S(=O)(=O)N1CCc2ccccc21	–	–	–	–	–	–
O=S(=O)(Nc1cc2nc3ccccc3nc2n1Cc1ccccc1)c1ccc(Cl)cc1	114	–	–	–	–	–
COCCCn1c2nc3ccccc3nc2c2c(=O)n(-c3ccccc3OC)c(C)nc21	–	–	–	–	–	–
COc1ccc(Cc2nnc(NCCO)[nH]c2=O)cc1OC	–	–	–	–	–	–
CCc1cc2c(=O)n(C(C)C(=O)OC3CCCCC3)cnc2s1 (configuration not stated)	66	–	–	–	–	–
SMILES	HSF-1 act	Lipid droplet	HSF1 inhib	CHT PAM	CHT inh	PHOSPHO1 block
CC1(C)CC(=O)C(Sc2nnc(-c3ccc(NS(C)(=O)=O)cc3)n2Cc2ccco2)C(=O)C1	·	·	·	–	–	95.7
Cc1ccc(-c2n[nH]c(=S)n2/N=C/C=C/c2ccccc2[N+](=O)[O-])cc1	–	–	–	–	–	99.2
Cn1ncc(Cl)c1C(=O)N1CCN(c2ncccn2)CC1	–	–	–	–	–	63
O=C(NCc1ccncc1)c1ccc(N2CCCC2)c([N+](=O)[O-])c1	–	–	–	–	–	–
COc1ccc(C(C(=O)NC2CCCCC2)N(C(=O)CCl)c2ccc(C)cc2)cc1 (configuration not stated)	–	–	–	–	–	–
Cc1cccc(C(=O)N/N=C/c2ccc[nH]2)c1	–	–	–	–	–	–
COc1ccc(C(CNC(=O)c2oc3ccc(OC)cc3c2C)N2CCCC2)cc1 (configuration not stated)	–	·	–	–	–	·

Assay outcomes as filed in PubChem BioAssay.
